Variants at the floor of the assay were thinned out.
B1: tRNA (parent)
chain: GUUCCGUUGGCGUAAUGGUAACGCGUCUCCCUCCUAAGGAGAAGACUGCGGGUUCGAGUCCCGUACGGAACG

Variants of: B1
Test: yeast fitness relative to wild type (ratio to wild type); higher = fitter; tRNA-Arg(CCU), competitive growth, 37 C, YPD
Procedure, shortened: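 Changes in genotype frequencies gave Darwinian fitness relative to wild type. Frequencies were read by 100-nucleotide paired-end sequencing of gene amplicons before and after pooled Saccharomyces cerevisiae strains, carrying tRNA-Arg(CCU) gene variants at the native locus, were competed in YPD at 37°C for 24 hours in six replicates. A genotype was kept only with ≥ 100 starting reads, and estimates < 0.5 were set to 0.5.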

Compared with G18C C66A A69U, G18C C31A is higher in yeast fitness: no more than 0.5 for the first, 0.634 for the second.

Compared with U19A A43U C62U, G18C U28G C61U A65C is lower in yeast fitness: 0.771 for the first, no more than 0.5 for the second.

Going from G18C C49G A65U to G18C G23A G25C U26C A37G A43C C55G G68A, the yeast fitness falls from 0.66 to no more than 0.5.

G18C C34G A45C and G18C G41A A42C G50C A70G cannot be ordered by yeast fitness: no more than 0.5 for the first, no more than 0.5 for the second.

Going from G18C C46U to G18C C46A, the yeast fitness rises from 0.626 to 0.726.

Going from G18C G23A G25C A37G A43C C55G C62A G68A to U19A A37U C55G, the yeast fitness rises from no more than 0.5 to 0.593.

U19A A36G A42C C66A and G18C G44A G67U cannot be ordered by yeast fitness: no more than 0.5 for the first, no more than 0.5 for the second.

Compared with U19A C22G A42G U54A G67A, G18C U26A A45G C62G is higher in yeast fitness: no more than 0.5 for the first, 0.556 for the second.

Compared with G18C C30U U64A, U19A A36U A45U C49U U64A A70U is higher in yeast fitness: no more than 0.5 for the first, 0.788 for the second.

First: G18C C33A
Second: G18C U19G C27U A43U
The yeast fitness of the first is higher: 0.592 for the first, no more than 0.5 for the second.

U19A C22G C34U A42G A43G A70U and U19A A20G C24U A43G G48C cannot be ordered by yeast fitness: no more than 0.5 for the first, no more than 0.5 for the second.

G18U A36C G67C and G18C U35A A65C cannot be ordered by yeast fitness: no more than 0.5 for the first, no more than 0.5 for the second.

First: U19A C22U
Second: U19A A37G
The yeast fitness of the first is higher: 0.709 for the first, 0.657 for the second.

Compared with G18C C62U, G18C C62A is lower in yeast fitness: 0.611 for the first, no more than 0.5 for the second.

First: G18C C30U A42G C55A
Second: G18C C30G U32C U53A
The yeast fitness of the first is higher: 0.533 for the first, no more than 0.5 for the second.

First: U19A A40G C55G A65C
Second: G18C U28C C30U A43G C55U
The yeast fitness of the first is higher: 0.534 for the first, no more than 0.5 for the second.

Compared with G18C G50U U53A, G18U is higher in yeast fitness: no more than 0.5 for the first, 0.844 for the second.

Going from U19A A43G to U19A A69C, the yeast fitness rises from 0.867 to 1.08.

First: U19A A69U
Second: U19A A42G G68U
The yeast fitness of the first is higher: 1.04 for the first, no more than 0.5 for the second.

Compared with G18C G56C C62U, G18U U26A is higher in yeast fitness: no more than 0.5 for the first, 0.623 for the second.

Compared with U19A A21C C31G G41A A43C, G18U U32C A57G is higher in yeast fitness: no more than 0.5 for the first, 0.568 for the second.

U19A A36G G50U U59A and G18C G41C G44C C55A cannot be ordered by yeast fitness: no more than 0.5 for the first, no more than 0.5 for the second.

Going from U19A A45U U54G to G18C C33G C49G, the yeast fitness falls from 0.631 to no more than 0.5.

First: G18C C49U A69U
Second: G18C C49A C61G
The yeast fitness of the first is lower: no more than 0.5 for the first, 0.694 for the second.

Going from U19A A57U G67C to G18C C30G A65C, the yeast fitness falls from 0.556 to 0.541.

Going from G18C U26C G50C to G18U A20U, the yeast fitness rises from no more than 0.5 to 0.722.

G18C U47C G51A and G18C C31U C46U cannot be ordered by yeast fitness: no more than 0.5 for the first, no more than 0.5 for the second.

Compared with G18C G51A, U19A A43U A70U is higher in yeast fitness: 0.518 for the first, 0.825 for the second.

G18C C62A G68C and G18C C33A G39C G41C G44C cannot be ordered by yeast fitness: no more than 0.5 for the first, no more than 0.5 for the second.

Compared with G18C G67U, G18C G67C is higher in yeast fitness: 0.632 for the first, 0.656 for the second.

First: G18C G67A
Second: G18C C31G A36C A45G A65G
The yeast fitness of the first is higher: 0.728 for the first, 0.595 for the second.

Compared with U19A A43U C46G, U19A A21U C24A U28C is lower in yeast fitness: 0.658 for the first, no more than 0.5 for the second.

U19A A65C C66G A70G and G18C G51A A57G C66A cannot be ordered by yeast fitness: no more than 0.5 for the first, no more than 0.5 for the second.

First: G18C C31G A42G
Second: G18C C60U A70U
The yeast fitness of the first is higher: 0.505 for the first, no more than 0.5 for the second.

Going from G18U U26A U47C to U19A C22U G56A, the yeast fitness rises from no more than 0.5 to 0.547.

First: U19A A40U
Second: U19A A20C C31G
The yeast fitness of the first is higher: 1.07 for the first, no more than 0.5 for the second.

Compared with U19A A21G C29G, U19A A37U G41C G67A is lower in yeast fitness: 0.543 for the first, no more than 0.5 for the second.

Compared with G18C U26C C29G C31G C33U C46A A69C, G18C G52C is higher in yeast fitness: no more than 0.5 for the first, 0.819 for the second.

G18C C60G A70C and U19A A21G A43C G51C G68C cannot be ordered by yeast fitness: no more than 0.5 for the first, no more than 0.5 for the second.

Going from G18C C30U C33U C49U to U19A A20G C29A A40C G50C, the yeast fitness falls from 0.608 to no more than 0.5.

Compared with U19A, U19A A20U G51C is lower in yeast fitness: 1 for the first, 0.836 for the second.

Going from G18C U53C A57C to U19A A42U, the yeast fitness rises from no more than 0.5 to 0.949.

First: U19A A42C
Second: G18C G25A G38C G41A
The yeast fitness of the first is higher: 0.862 for the first, no more than 0.5 for the second.

First: G18U A45G
Second: G18C U19A U28G A40C C62G C66G
The yeast fitness of the first is higher: 0.758 for the first, no more than 0.5 for the second.

Going from U19A A37G A65G to U19A A43G A57C A65U, the yeast fitness falls from 0.707 to no more than 0.5.

Compared with G18C G44C, G18C G44U is lower in yeast fitness: 0.637 for the first, 0.554 for the second.

Going from G18C G52A C62G to U19A A21U C24A U28C U53C C60G, the yeast fitness falls from 0.55 to no more than 0.5.

U19A A21G C27U C33U G56A and G18C U19G A20G C33A U35C cannot be ordered by yeast fitness: no more than 0.5 for the first, no more than 0.5 for the second.

G18C G50A U59C and U19A A65C C66G cannot be ordered by yeast fitness: no more than 0.5 for the first, no more than 0.5 for the second.

First: G18C U28G
Second: G18C U19G A45C
The yeast fitness of the first is lower: 0.727 for the first, 0.73 for the second.

First: U19A A45G A57C
Second: G18C G23A G25C A37G A43C C55G G68A
The yeast fitness of the first is lower: no more than 0.5 for the first, 0.551 for the second.

Going from G18C U35A A45C to G18C G23C G39A C55A, the yeast fitness rises from 0.671 to 0.696.

First: U19A A70G
Second: G18C G23C
The yeast fitness of the first is higher: 0.913 for the first, 0.577 for the second.

Going from G18C G23A to G18C G39C, the yeast fitness rises from no more than 0.5 to 0.683.

Compared with U19A A43U C55G, G18C G51A C66A is lower in yeast fitness: 0.55 for the first, 0.537 for the second.

First: U19A A20G C49U U59C C62G
Second: G18C U59C
The yeast fitness of the first is lower: no more than 0.5 for the first, 0.559 for the second.

First: G18C C31U A43U
Second: U19A A20U U35C
The yeast fitness of the first is lower: 0.588 for the first, 0.82 for the second.

G18C G23A G25C A37G A43C A65C and G18C C30G C62G cannot be ordered by yeast fitness: no more than 0.5 for the first, no more than 0.5 for the second.

First: U19A A36C A40G A57C
Second: U19A A65C
The yeast fitness of the first is lower: no more than 0.5 for the first, 1.01 for the second.

Compared with U19A A65G, G18C C30U C31U G48A is lower in yeast fitness: 1.05 for the first, no more than 0.5 for the second.

G18U U26A A69U and G18C C33G A40G C61U cannot be ordered by yeast fitness: no more than 0.5 for the first, no more than 0.5 for the second.

Going from G18U U26A G56A G67A to G18C C29U G50C, the yeast fitness falls from 0.578 to no more than 0.5.

G18C U35G G41C C66G and U19A A36U C61U cannot be ordered by yeast fitness: no more than 0.5 for the first, no more than 0.5 for the second.

Compared with G18C C30A, G18C C30G is lower in yeast fitness: 0.642 for the first, no more than 0.5 for the second.

U19A A37U G68U and G18C G23A G25C A37G A43C C55G cannot be ordered by yeast fitness: no more than 0.5 for the first, no more than 0.5 for the second.

G18C U19G C27U A43U G67U and U19A A42G A65C A69C A70G cannot be ordered by yeast fitness: no more than 0.5 for the first, no more than 0.5 for the second.

G18C C30G U32C and G18C G38U G51A cannot be ordered by yeast fitness: no more than 0.5 for the first, no more than 0.5 for the second.

G18U C24U A69U and G18C C30U A45C A69U cannot be ordered by yeast fitness: no more than 0.5 for the first, no more than 0.5 for the second.

Compared with G18C C60G A65G, G18C G68A is higher in yeast fitness: 0.544 for the first, 0.619 for the second.

Going from G18C C49U to G18C C49G, the yeast fitness rises from 0.607 to 0.734.

G18C C31A A37G G58C and G18C G23C U53A A69C cannot be ordered by yeast fitness: no more than 0.5 for the first, no more than 0.5 for the second.

G18C C60G and U19A A37U C55G U64A cannot be ordered by yeast fitness: no more than 0.5 for the first, no more than 0.5 for the second.

First: G18C U64A
Second: G18C U32C A57U
The yeast fitness of the first is higher: 0.593 for the first, no more than 0.5 for the second.

G18C U26A C55G and U19A A37U G41C cannot be ordered by yeast fitness: no more than 0.5 for the first, no more than 0.5 for the second.

Compared with G18C U53A, G18C G25C U28G A42G C49U A57U is higher in yeast fitness: no more than 0.5 for the first, 0.557 for the second.

Going from G18C G56A to G18C G56C, the yeast fitness falls from 0.739 to 0.524.

G18U C33U C34U C66A A70C and G18C G44A G68A cannot be ordered by yeast fitness: no more than 0.5 for the first, no more than 0.5 for the second.

First: U19A A45C
Second: G18C U19A U28G A40C
The yeast fitness of the first is higher: 0.726 for the first, no more than 0.5 for the second.

G18C U32G A57C C62U and U19A A40G G51A cannot be ordered by yeast fitness: no more than 0.5 for the first, no more than 0.5 for the second.

Compared with U19A A40G C55G A70G, U19A A45U A69U is higher in yeast fitness: no more than 0.5 for the first, 0.739 for the second.

Going from G18C G48A to G18C U53G C60A, the yeast fitness falls from 0.571 to no more than 0.5.

First: U19A A36G C46A
Second: G18C U19C C29A C30G
The yeast fitness of the first is higher: 0.69 for the first, no more than 0.5 for the second.

Going from G18C C33G A40G G58A U64A to U19A A43U A69U, the yeast fitness rises from 0.59 to 0.85.

For G18C C55U G67C, the yeast fitness was 0.565.

From the RNAGym collection of RNA variant scans (doi:10.1126/science.aae0568)
